Screening results deposited in PubChem BioAssay by Sanford-Burnham Center for Chemical Genomics.
G6PDH counter: L. mesenteroides G6PDH inhibitors, counter-screen for G6PDH-coupled screening assays, biochemical, Leuconostoc mesenteroides enzyme. inhibition, % at 5 µM. glucose-6-phosphate dehydrogenase [Leuconostoc mesenteroides]. Purified L. mesenteroides G6PDH, diaphorase/resazurin coupled fluorescence, 45 min. AID 1020, 2008. 0.12% of 200,000 active; in the data active means inhibition above about 50%
Diaph inh CS: diaphorase inhibitors and chemical oxidizers, primary screen, counter-screen for diaphorase-coupled primary assays, biochemical, uHTS, resorufin fluorescence; inhibition, % at 20 µM; diaphorase resazurin-to-resorufin fluorescence, NADH, 16 min; bacterial (C. kluyveri) enzyme, not human; 0.69% of 190,000 active;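 active means primary screen inhibition at 20 µM above a set limit, cut at about 50% in these data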;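 further: plate controls were DMSO with full reaction for no effect and wells lacking NADH for full effect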
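Test system: Clostridium kluyveri diaphorase enzyme / Quantity: diaphorase at 0.14 U/mL in enzyme working solution / Incubation: 16-min room-temperature incubation before reading / Benchmarks: NADH-free wells as positive control, DMSO-only neutral wells / Signal: resorufin fluorescence 544/590 nm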
Diaph act CS: compounds boosting diaphorase resazurin reduction – biochemical, uHTS, resorufin fluorescence, counter-screen for diaphorase-coupled primary assays, primary screen; Diaphorase/resazurin coupled assay, 16 min; active compounds read high; 1 = vehicle wells, 0 = NADH-free wells; activation factor at 20 µM; 0.005% of 190,000 active; AID 1229, 2008;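 active means diaphorase activity raised at least twofold by the compound at 20 µM; inactive means activation factor below 2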
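Material: purified diaphorase enzyme from Clostridium kluyveri / Medium: HEPES pH 7.4 buffer with MgCl2 and Tween 20 / Schedule: enzyme reaction of 16 min at room temperature / Measured by: resorufin fluorescence, excitation 544 nm, emission 590 nm / Evaluation: rise in resorufin formation, marking diaphorase activation or chemical reduction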
PMI act: activators of human PMI, primary screen, biochemical, fluorescence intensity, near-Km mannose 6-phosphate. purified human PMI, coupled resazurin fluorescence, 20 min; active compounds read high; 1 = vehicle control, 0 substrate-free wells. 0.005% of 190,000 active. activation factor at 20 µM. Mannose-6-phosphate isomerase (Homo sapiens), P34949;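 active means activation factor of 2 or more at 20 µM, relative to plate controls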
Target sequence (P34949 whole entry, looked up): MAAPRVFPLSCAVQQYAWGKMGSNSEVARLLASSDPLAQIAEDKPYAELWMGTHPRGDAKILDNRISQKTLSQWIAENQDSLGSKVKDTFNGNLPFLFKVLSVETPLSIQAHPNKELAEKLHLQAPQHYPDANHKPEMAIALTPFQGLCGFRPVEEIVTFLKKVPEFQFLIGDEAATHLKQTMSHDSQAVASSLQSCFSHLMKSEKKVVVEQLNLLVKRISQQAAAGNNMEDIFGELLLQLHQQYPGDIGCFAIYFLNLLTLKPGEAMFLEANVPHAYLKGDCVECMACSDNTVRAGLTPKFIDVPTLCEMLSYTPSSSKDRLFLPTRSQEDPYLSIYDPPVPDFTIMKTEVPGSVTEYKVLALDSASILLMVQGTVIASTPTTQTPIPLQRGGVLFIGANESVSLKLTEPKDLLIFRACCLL
PMI act hi M6P: human PMI activators, high substrate, primary screen, biochemical, fluorescence intensity, near-saturating mannose 6-phosphate | coupled PMI enzyme assay, resazurin fluorescence, 20 min; active compounds read high; 1 = untreated enzyme, 0 = substrate-free blank | activation factor at 20 µM | 0.34% of 190,000 active | AID 1216, 2008;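 active means activation factor of 2 or more at 20 µM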
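Test system: human phosphomannose isomerase with PGI, G6PDH, diaphorase coupling enzymes / Doses: 20 µM compound, 1% DMSO / Times: enzyme reaction with compound 20 min at room temperature / Measured by: Diaphorase-driven resazurin-to-resorufin fluorescence, excitation 544, emission 590 nm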
* = called active by the depositor. Compounds with a hit are over-represented: about 1.1% of the library has one in this group of screens.

Screening CC(C)CN(Cc1c(O)ccc2ccccc12)CC(C)C returned G6PDH counter 31.5, Diaph inh CS 44.3, Diaph act CS 0.6, PMI act 0.6 and PMI act hi M6P 0.3.
Screening CC1CCCN(CCOc2ccc3ccccc3c2Br)C1 (stereo not drawn) returned G6PDH counter 0.3, Diaph inh CS 14.8, Diaph act CS 0.9, PMI act 0.9 and PMI act hi M6P 0.9.
For O=C1C(=Cc2ccc(Br)o2)C(=O)c2ccccc21 the results were G6PDH counter -15.9, Diaph inh CS 64.0*, Diaph act CS 0.4, PMI act 1.2 and PMI act hi M6P 0.9.
CCC(CC)C(=O)N1CCN(c2ccccc2)CC1 was read as G6PDH counter 7.8, Diaph inh CS 13.4, Diaph act CS 0.9, PMI act 1.8 and PMI act hi M6P 2.8*.
COc1ccc(CCNC(=O)Cn2cc(C(F)(F)F)cc(Cl)c2=O)cc1 was read as G6PDH counter 0.0, Diaph inh CS 12.2, Diaph act CS 0.9, PMI act 1.4 and PMI act hi M6P 1.3.
Cc1cc(C)c(C#N)c(SCc2[nH]nc3c2C(c2ccc(F)cc2)C(C#N)=C(N)O3)n1 (stereo not drawn) was read as G6PDH counter -5.3, Diaph inh CS 45.7, Diaph act CS 0.5, PMI act 0.9 and PMI act hi M6P 0.8.
Screening O=C(O)CCNS(=O)(=O)c1ccc2ccccc2c1 returned G6PDH counter -1.1, Diaph inh CS 5.4, Diaph act CS 0.9, PMI act 1 and PMI act hi M6P 1.
Screening COc1cc2cc(CN(Cc3cccnc3)C(=O)Nc3ccccc3F)c(=O)[nH]c2cc1OC returned G6PDH counter 15.4, Diaph inh CS 14.6, Diaph act CS 0.9, PMI act 0.8 and PMI act hi M6P 0.9.
`COc1cc(C(=O)O/N=C2/C=C(C)C(=O)C=C2C)cc(OC)c1OC` gave G6PDH counter 21.2, Diaph inh CS 26.9, Diaph act CS 0.7, PMI act 0.7 and PMI act hi M6P 0.5.
`O=C(COc1ccccc1[N+](=O)[O-])N/N=C/c1ccc(O)c([N+](=O)[O-])c1` gave G6PDH counter 7.9, Diaph inh CS -2.3, Diaph act CS 1, PMI act 1.1 and PMI act hi M6P 1.
`Cc1ccc2cc(CCNC(=O)c3ccc(C)c([N+](=O)[O-])c3)c(=O)[nH]c2c1` gave G6PDH counter -1.6, Diaph inh CS 59.4*, Diaph act CS 0.4, PMI act 0.9 and PMI act hi M6P 1.2.
`Cc1cccc(NC(=S)NC2CC3CCCC(C2)N3Cc2ccccc2)c1C` (stereo not drawn) gave G6PDH counter 25.0, Diaph inh CS 11.5, Diaph act CS 0.9, PMI act 0.9 and PMI act hi M6P 1.
S=C1NC2=C(CCC/C2=C\c2ccccc2)C(c2ccccc2)N1 (stereo not drawn) was read as G6PDH counter -8.5, Diaph inh CS 11.1, Diaph act CS 0.9, PMI act 1.6 and PMI act hi M6P 2.4*.
For Cc1ccc2cccnc2c1N the results were G6PDH counter 6.7, Diaph inh CS 19.2, Diaph act CS 0.8, PMI act 0.8 and PMI act hi M6P 0.3.
Screening CN(CCOC(=O)c1cccc(F)c1)Cc1ccccc1 returned G6PDH counter -4.6, Diaph inh CS 9.9, Diaph act CS 0.9, PMI act 1 and PMI act hi M6P 1.1.
For COc1ccc(CNC(=O)c2c(C)oc3c2C(=O)c2ccccc2C3=O)cc1 the results were G6PDH counter 62.3*, Diaph inh CS 11.4, Diaph act CS 0.9, PMI act 1.6 and PMI act hi M6P 1.3.
CCOP(=O)(OCC)c1nc(-c2ccc(C)cc2)oc1NCc1ccccc1 was read as G6PDH counter -0.9, Diaph inh CS 26.7, Diaph act CS 0.7, PMI act 0.9 and PMI act hi M6P 0.9.
For O=C(Nc1cccc([N+](=O)[O-])c1)c1ccn[nH]1 the results were G6PDH counter 0.8, Diaph inh CS 34.8, Diaph act CS 0.7, PMI act 1 and PMI act hi M6P 0.9.
Screening O=C(CCN1C(=O)C2C3C=CC(C4CC34)C2C1=O)Oc1ccc(Br)cc1 (stereo not drawn) returned G6PDH counter 1.5, Diaph inh CS 11.4, Diaph act CS 0.9, PMI act 1 and PMI act hi M6P 0.9.
`O=C(COc1ccc(Cl)cc1)Nc1nnc(C2=COCCO2)o1` gave G6PDH counter 4.2, Diaph inh CS 9.8, Diaph act CS 0.9, PMI act 1.1 and PMI act hi M6P 1.
CCOP(=O)(OCC)c1nc(/C=C/c2ccccc2)oc1NCc1ccc(OC)cc1 was read as G6PDH counter 7.9, Diaph inh CS 51.9*, Diaph act CS 0.5, PMI act 0.9 and PMI act hi M6P 0.9.
For CC(CN(C)Cc1ccccc1)OC(=O)c1cccc(F)c1 (stereo not drawn) the results were G6PDH counter 18.0, Diaph inh CS 2.5, Diaph act CS 1, PMI act 1.6 and PMI act hi M6P 2.4*.
CCOc1ccc(NC(=O)CN2CCN(CC(=O)c3ccc(OCC)cc3)CC2)cc1 was read as G6PDH counter -11.7, Diaph inh CS -1.8, Diaph act CS 1, PMI act 1.6 and PMI act hi M6P 2*.
For Nc1nc2c(s1)CCc1c-2cnn1-c1ccccc1 the results were G6PDH counter 61.7*, Diaph inh CS 66.2*, Diaph act CS 0.3, PMI act 0.1 and PMI act hi M6P 0.4.
`O=c1c2ccccc2sn1-c1nccs1` gave G6PDH counter 1.7, Diaph inh CS 51.3*, Diaph act CS 0.5, PMI act -0.1 and PMI act hi M6P 0.
`O=c1[nH]c(Cc2ccccn2)nc2scc(-c3ccccc3Cl)c12` gave G6PDH counter 6.4, Diaph inh CS 1.0, Diaph act CS 1, PMI act 1.8 and PMI act hi M6P 2.1*.
`S=C1NC2=C(CCCC2=C2SCCCS2)C(c2ccccc2)N1` (stereo not drawn) gave G6PDH counter 1.4, Diaph inh CS 6.1, Diaph act CS 0.9, PMI act 1 and PMI act hi M6P 1.
Screening CC1=C/C(=C\c2ccc(Br)o2)C(=O)O1 returned G6PDH counter -15.2, Diaph inh CS 17.4, Diaph act CS 0.8, PMI act 1.1 and PMI act hi M6P 1.1.
